Measurements: ChEMBL document CHEMBL3588757, “Structure-based design, synthesis and biological testing of piperazine-linked bis-epipodophyllotoxin etoposide analogs” (Bioorg Med Chem, 2015)
The source made the active and inactive calls. The calls are words filed in the database; no cut-off is given here.

Tests used:
SN12C [1] = experiment: Cytotoxicity against human SN12C cells by SRB assay; type: functional
Method in brief: (§1)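 NCI-60 panel screen; 5-dose testing giving GI50 per cell line, plus a single 10 µM one-dose test. Method details not given beyond the NCI screen.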

HCC 2998 = experiment: Cytotoxicity against human HCC2998 cells assessed as cell growth at 50 uM by SRB assay; type: functional; conditions: read-out: Activity
Method in brief: (§2)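 Measured in the NCI-60 human tumour cell line panel using five-dose testing. Growth was recorded at each dose for each cell line, and a GI50 was derived for each line.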

T47D = experiment: Cytotoxicity against human T47D cells assessed as cell growth at 0.5 uM by SRB assay; type: functional; conditions: read-out: Activity
SK-MEL-2 = experiment: Cytotoxicity against human SK-MEL-2 cells assessed as cell growth at 50 uM by SRB assay; type: functional; conditions: read-out: Activity
SK-MEL-5 = experiment: Cytotoxicity against human SK-MEL-5 cells assessed as cell growth at 0.005 uM by SRB assay; type: functional; conditions: read-out: Activity
CCRF-CEM = experiment: Cytotoxicity against human CCRF-CEM cells assessed as cell growth at 0.005 uM by SRB assay; type: functional; conditions: read-out: Activity
MOLT-4 [2] = experiment: Cytotoxicity against human MOLT4 cells by SRB assay; type: functional; method in brief: as §1
HOP-62 = experiment: Cytotoxicity against human HOP62 cells assessed as cell growth at 0.05 uM by SRB assay; type: functional; conditions: read-out: Activity; method in brief: as §2
NCI-H23 [3] = experiment: Cytotoxicity against human NCI-H23 cells assessed as cell growth at 0.005 uM by SRB assay; type: functional; conditions: read-out: Activity
K562 = experiment: Induction of DNA double strand breaks in human K562 cells assessed as increase in gamma-H2AX level at 25 uM after 4 hrs by chemiluminescence analysis; type: functional, cell-based
Method in brief: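 K562 cells (3.4 × 10^5/mL) exposed 4 h at 37 °C to 25 µM drug or DMSO. Lysed in Tris pH 6.7/SDS buffer; 50 µg protein on 14% SDS-PAGE, PVDF blot. Rabbit anti-γH2AX (1:1000, overnight), GAPDH loading control, HRP secondary. Chemiluminescence imaged by CCD.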

OVCAR-4 [4] = experiment: Cytotoxicity against human OVCAR4 cells assessed as cell growth at 0.005 uM by SRB assay; type: functional; conditions: read-out: Activity
MDA-MB-468 [5] = experiment: Cytotoxicity against human MDA-MB-468 cells assessed as cell growth at 5 uM by SRB assay; type: functional; conditions: read-out: Activity
NCI-H322M [6] = experiment: Cytotoxicity against human NCI-H322M cells assessed as cell growth at 5 uM by SRB assay; type: functional; conditions: read-out: Activity
SK-OV-3 = experiment: Cytotoxicity against human SKOV3 cells assessed as cell growth at 0.5 uM by SRB assay; type: functional; conditions: read-out: Activity
SW-620 = experiment: Cytotoxicity against human SW620 cells assessed as cell growth at 0.05 uM by SRB assay; type: functional; conditions: read-out: Activity
SNB-75 = experiment: Cytotoxicity against human SNB75 cells assessed as cell growth at 0.005 uM by SRB assay; type: functional; conditions: read-out: Activity
COLO 205 = experiment: Cytotoxicity against human COLO205 cells assessed as cell growth at 0.005 uM by SRB assay; type: functional; conditions: read-out: Activity
NCI-H322M [7] = experiment: Cytotoxicity against human NCI-H322M cells assessed as cell growth at 50 uM by SRB assay; type: functional; conditions: read-out: Activity
HL-60(TB) [8] = experiment: Cytotoxicity against human HL-60(TB) cells assessed as cell growth at 0.05 uM by SRB assay; type: functional; conditions: read-out: Activity; method in brief: as §2
MCF7 = experiment: Cytotoxicity against human MCF7 cells assessed as cell growth at 0.5 uM by SRB assay; type: functional; conditions: read-out: Activity
HL-60(TB) [9] = experiment: Cytotoxicity against human HL-60(TB) cells assessed as cell growth at 0.005 uM by SRB assay; type: functional; conditions: read-out: Activity; method in brief: as §2
M14 = experiment: Cytotoxicity against human M14 cells assessed as cell growth at 0.5 uM by SRB assay; type: functional; conditions: read-out: Activity
MDA-MB-435 = experiment: Cytotoxicity against human MDA-MB-435 cells assessed as cell growth at 0.5 uM by SRB assay; type: functional; conditions: read-out: Activity
A549 [10] = experiment: Cytotoxicity against human A549/ATCC cells assessed as cell growth at 0.5 uM by SRB assay; type: functional; conditions: read-out: Activity
A549 [11] = experiment: Cytotoxicity against human A549/ATCC cells assessed as cell growth at 50 uM by SRB assay; type: functional; conditions: read-out: Activity
MDA-MB-468 [12] = experiment: Cytotoxicity against human MDA-MB-468 cells assessed as cell growth at 0.05 uM by SRB assay; type: functional; conditions: read-out: Activity
HCT-116 [13] = experiment: Cytotoxicity against human HCT116 cells assessed as cell growth at 0.05 uM by SRB assay; type: functional; conditions: read-out: Activity; method in brief: as §2
OVCAR-8 = experiment: Cytotoxicity against human OVCAR8 cells assessed as cell growth at 0.5 uM by SRB assay; type: functional; conditions: read-out: Activity
HCT-116 [14] = experiment: Cytotoxicity against human HCT116 cells assessed as cell growth at 0.005 uM by SRB assay; type: functional; conditions: read-out: Activity; method in brief: as §2
NCI-H522 = experiment: Cytotoxicity against human NCI-H522 cells assessed as cell growth at 0.005 uM by SRB assay; type: functional; conditions: read-out: Activity
DU-145 [15] = experiment: Cytotoxicity against human DU145 cells assessed as cell growth at 0.005 uM by SRB assay; type: functional; conditions: read-out: Activity
SN12C [16] = experiment: Cytotoxicity against human SN12C cells assessed as cell growth at 0.5 uM by SRB assay; type: functional; conditions: read-out: Activity
OVCAR-5 = experiment: Cytotoxicity against human OVCAR5 cells assessed as cell growth at 5 uM by SRB assay; type: functional; conditions: read-out: Activity
NCI-H23 [17] = experiment: Cytotoxicity against human NCI-H23 cells assessed as cell growth at 0.05 uM by SRB assay; type: functional; conditions: read-out: Activity
ACHN = experiment: Cytotoxicity against human ACHN cells assessed as cell growth at 5 uM by SRB assay; type: functional; conditions: read-out: Activity
OVCAR-4 [18] = experiment: Cytotoxicity against human OVCAR4 cells by SRB assay; type: functional; method in brief: as §1
PC-3 = experiment: Cytotoxicity against human PC3 cells assessed as cell growth at 50 uM by SRB assay; type: functional; conditions: read-out: Activity
NCI-H322M [19] = experiment: Cytotoxicity against human NCI-H322M cells assessed as cell growth at 0.5 uM by SRB assay; type: functional; conditions: read-out: Activity
MOLT-4 [20] = experiment: Cytotoxicity against human MOLT4 cells assessed as cell growth at 5 uM by SRB assay; type: functional; conditions: read-out: Activity
DU-145 [21] = experiment: Cytotoxicity against human DU145 cells assessed as cell growth at 0.5 uM by SRB assay; type: functional; conditions: read-out: Activity; method in brief: as §2
786-0 = experiment: Cytotoxicity against human 786-0 cells by SRB assay; type: functional
SK-MEL-28 = experiment: Cytotoxicity against human SK-MEL-28 cells assessed as cell growth at 50 uM by SRB assay; type: functional; conditions: read-out: Activity
[22] = read-out: LC50 (the source's name)
[23] = read-out: pLC50 (the source's name) (converted)

## COc1cc([C@@H]2c3cc4c(cc3[C@@H](NC(=O)CN3CCN(CCCCCCN5CCN(CC(=O)N[C@@H]6c7cc8c(cc7[C@@H](c7cc(OC)c(O)c(OC)c7)[C@H]7C(=O)OC[C@@H]76)OCO8)CC5)CC3)[C@H]3COC(=O)[C@H]23)OCO4)cc(OC)c1O
SN12C [1]; read-out: GI50
  GI50: 1.31 µM
SN12C [1]; [22]
  CC50: > 50 µM
SN12C [1]; read-out: TGI
  TGI: > 50 µM
SN12C [1]; read-out: pGI50 (converted)
  GI50: 1.32 µM
SN12C [1]; [23]
  CC50: > 50.1 µM
SN12C [1]; read-out: pTGI (converted)
  TGI: > 50.1 µM
HCC 2998
  growth at 50 µM: -10%
T47D
  growth at 0.5 µM: 79%
SK-MEL-2
  growth at 50 µM: -15%
SK-MEL-5
  growth at 0.005 µM: 97%
CCRF-CEM
  growth at 0.005 µM: 102%
MOLT-4 [2]; read-out: GI50
  GI50: 0.233 µM
MOLT-4 [2]; [22]
  CC50: > 50 µM
MOLT-4 [2]; read-out: TGI
  TGI: > 50 µM
MOLT-4 [2]; read-out: pGI50 (converted)
  GI50: 0.234 µM
MOLT-4 [2]; [23]
  CC50: > 50.1 µM
MOLT-4 [2]; read-out: pTGI (converted)
  TGI: > 50.1 µM
HOP-62
  growth at 0.05 µM: 96%
NCI-H23 [3]
  growth at 0.005 µM: 102%
K562
  Activity: Active
OVCAR-4 [4]
  growth at 0.005 µM: 85%
MDA-MB-468 [5]
  growth at 5 µM: 22%
NCI-H322M [6]
  growth at 5 µM: 99%
SK-OV-3
  growth at 0.5 µM: 97%
SW-620
  growth at 0.05 µM: 91%
SNB-75
  growth at 0.005 µM: 75%
COLO 205
  growth at 0.005 µM: 101%
NCI-H322M [7]
  growth at 50 µM: 37%
HL-60(TB) [8]
  growth at 0.05 µM: 114%
MCF7
  growth at 0.5 µM: 31%
HL-60(TB) [9]
  growth at 0.005 µM: 120%
M14
  growth at 0.5 µM: 79%
MDA-MB-435
  growth at 0.5 µM: 84%
A549 [10]
  growth at 0.5 µM: 56%
A549 [11]
  growth at 50 µM: -37%
MDA-MB-468 [12]
  growth at 0.05 µM: 89%
HCT-116 [13]
  growth at 0.05 µM: 98%
OVCAR-8
  growth at 0.5 µM: 111%
HCT-116 [14]
  growth at 0.005 µM: 93%
NCI-H522
  growth at 0.005 µM: 99%
DU-145 [15]
  growth at 0.005 µM: 102%
SN12C [16]
  growth at 0.5 µM: 78%
OVCAR-5
  growth at 5 µM: 58%
NCI-H23 [17]
  growth at 0.05 µM: 102%
ACHN
  growth at 5 µM: 73%
OVCAR-4 [18]; read-out: GI50
  GI50: 10.5 µM
OVCAR-4 [18]; [22]
  CC50: > 50 µM
OVCAR-4 [18]; read-out: TGI
  TGI: > 50 µM
OVCAR-4 [18]; read-out: pGI50 (converted)
  GI50: 10.5 µM
OVCAR-4 [18]; [23]
  CC50: > 50.1 µM
OVCAR-4 [18]; read-out: pTGI (converted)
  TGI: > 50.1 µM
PC-3
  growth at 50 µM: 25%
NCI-H322M [19]
  growth at 0.5 µM: 93%
MOLT-4 [20]
  growth at 5 µM: 6%
DU-145 [21]
  growth at 0.5 µM: 89%
786-0; read-out: GI50
  GI50: 2.86 µM
786-0; [22]
  CC50: > 50 µM
786-0; read-out: TGI
  TGI: 31.7 µM
786-0; read-out: pGI50 (converted)
  GI50: 2.88 µM
786-0; [23]
  CC50: > 50.1 µM
786-0; read-out: pTGI (converted)
  TGI: 31.6 µM
SK-MEL-28
  growth at 50 µM: 3%
